A value given as a limit tells only on which side of the number the result lay.

For assay [1], the system named is A549. Kind of assay: Antiproliferative activity against human A549 cells after 48 hrs by CCK-8 assay. Type of assay: functional, cell-based. As to conditions: A549, 48 h. The method in brief:
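A549 cells in RPMI1640 with 10% newborn calf serum and 1% penicillin-streptomycin at 37 °C, 5% CO2. Seeded 5 × 10³ cells/well, compounds added after 12 h from DMSO stocks diluted in medium (final DMSO < 0.1% v/v). After 48 h, CCK-8 added for 2 h and OD read at 490 nm. IC50 by Probit regression of inhibition ratio against concentration. At least three experiments.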
In general terms: Tetrazolium assays rely on reduction of a dye to a coloured formazan, in cell work by metabolically active cells.

In assay [2] the test system is A549. Briefly: Antiproliferative activity against human A549 cells at 30 uM after 24 to 72 hrs by CCK-8 assay. Type of assay: functional. The method in brief:
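Time course in A549 cells seeded 5 × 10³ cells/well. Compounds tested at 1, 3, 10 and 30 […] for the periods shown, with final DMSO < 0.1%. Viability by CCK-8 (2 h, OD 490 nm). Mean ± S.D. of three experiments done in triplicate, one-way ANOVA against 24 h and 48 h.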

The term IC50 denotes the point on the concentration scale where inhibition reaches its midpoint. Read a high IC50 as lower potency. Take `CC(C)(C)N(Cc1ccccc1Br)Cc1ccccc1Br`: the IC50 with A549 [1] is > 30 µM.

As to `Brc1ccccc1CN(Cc1ccccc1Br)c1ccccc1`, the IC50 in the assay with A549 [1] is > 30 µM. By inhibition is commonly meant the relative decrease from the control value, in per cent. Higher therefore signals a strong effect. As to `Brc1ccccc1CN(Cc1ccccc1Br)C1CCCCC1`, in the assay with A549 [1], the IC50 was > 30 µM. In the assay with A549 [2], this compound showed an inhibition at 30 µM of 9.39%.

The values above are taken from ChEMBL document CHEMBL3232953, “Synthesis, characterization and anti-proliferative activity of heterocyclic hypervalent organoantimony compounds” (Eur J Med Chem, 2014).
